Source: PubChem
CHRM1 agonist: human M1 muscarinic receptor agonism; hit rate 0.33% among 360,000; P11229; activation, % at 3 µM; CHO-K1 hM1, Fluo-8 calcium fluorescence, agonist mode; 0% DMSO, 100% acetylcholine EC100;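 active = activation above the run's mean compound activation plus 3 SD, cut at about 16% in these data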;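 note: peak over basal fluorescence ratio within a 140 s kinetic read after compound addition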
TAAR1 antag: human TAAR1 antagonism; Q96RJ0; CHO RD-HGA16 TAAR1, Fluo-8 calcium fluorescence, antagonist; inhibition, % at 3 µM; hit rate 1.5% among 360,000;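 active = inhibition above a per-plate cutoff, the mean inhibition of test compounds on that plate plus 3 SD, cut at about 49% in these data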
Target sequence (Q96RJ0 whole entry, looked up): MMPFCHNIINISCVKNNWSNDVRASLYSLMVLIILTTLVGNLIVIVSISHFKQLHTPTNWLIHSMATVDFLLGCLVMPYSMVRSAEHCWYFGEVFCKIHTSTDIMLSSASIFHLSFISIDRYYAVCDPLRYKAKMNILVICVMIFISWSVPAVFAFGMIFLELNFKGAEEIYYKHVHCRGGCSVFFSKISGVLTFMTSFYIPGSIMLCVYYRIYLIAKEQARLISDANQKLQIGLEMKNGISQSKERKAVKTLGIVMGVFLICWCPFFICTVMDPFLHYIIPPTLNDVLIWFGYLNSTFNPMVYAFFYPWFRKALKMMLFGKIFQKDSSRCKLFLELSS
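Test system – hTAAR1-expressing CHO RD-HGA16 cells, Gα16-coupled · Also added – β-PEA at EC80 concentration, post-compound challenge · Compound – 3 µM, single point · Incubation – dye loading 75 min at 37 °C, then 30 min room temperature · Measured by – Fluo-8 intracellular calcium dye fluorescence, real-time kinetic reads · Benchmarks – vehicle and agonist controls · Replicates – singlicate, one well per test compound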
TAAR1 agonist: human TAAR1 agonism | activation, % at 3 µM | hit rate 0.99% among 360,000 | Q96RJ0 | CHO RD-HGA16 TAAR1, Fluo-8 calcium fluorescence; vehicle wells 0%, saturating PEA agonist 100% | AID 624467;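 active = activation above the mean activation of all test compounds in the run plus 3 SD, cut at about 38% in these data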
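Signal – calcium-sensitive Fluo-8 signal, excitation 470-495, emission 515-575 nm · System – RD-HGA16 (CHO) cells co-expressing Gα16 and hTAAR1 · Incubation – 17-24 h seeding, 75 min 37 °C dye, 30 min RT · Compound dosing – 3 µM single concentration · Repeats – no replicates (n 1)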
CHRM1 PAM: positive allosteric modulators of human M1 muscarinic receptor. CHO-K1 hM1, Fluo-8 calcium fluorescence, ACh EC20; 0% = ACh EC20, 100% = maximal ACh. activation, % at 3 µM. hit rate 0.088% among 360,000; in the data active = activation above about 19%, passing the limit was not always enough
M1 antag: blocks human M1 muscarinic receptor. inhibition, % at 3 µM. AID 588852. CHO-K1 hM1, Fluo-8 calcium fluorescence, ACh EC80 antagonist. hit rate 1.3% among 360,000. P11229;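 active = percent inhibition above its own plate's cutoff, namely the mean of that plate's compound wells plus 3 SD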;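 note: peak over basal fluorescence ratio during 140 s after agonist addition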
TAAR1 ag conf: confirmation of human TAAR1 agonists; shares compounds with TAAR1 agonist; CHO RD-HGA16 TAAR1, Fluo-8 calcium fluorescence; scaled: DMSO 0%, maximal phenethylamine 100%; activation, % at 3 µM; hit rate 82% among 2,400; AID 651783;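 active = activation above a cutoff set at the run's mean compound activation plus 3 SD, cut at about 39% in these data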
Ga16 ag counter: nonselective agonism, TAAR1 counter-screen | AID 651787 | CHO-Ga16 parental, Fluo-8 calcium fluorescence; normalized to maximal ATP response, DMSO zero | shares compounds with TAAR1 agonist | hit rate 50% among 2,400 | activation, % at 3 µM;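 active = activation above the run cutoff, the mean activation over all tested wells plus 3 SD, cut at about 12% in these data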
TAAR1 desens: human TAAR1 agonist that also desensitizes the receptor | shares compounds with TAAR1 agonist | CHO RD-HGA16 hTAAR1, Fluo-8 calcium, beta-PEA response inhibition | hit rate 46% among 2,400 | inhibition, % at 3 µM;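 active = inhibition above the run cutoff, the mean inhibition of all test compounds plus 3 SD, cut at about 49% in these data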;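 note: beta-PEA stimulus applied at its EC80; loss of beta-PEA calcium signal after compound pretreatment read as receptor desensitization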
Ga16 nonsel ant: nonselective Ga16 antagonist in TAAR1 agonist counter-screen; shares compounds with TAAR1 agonist; CHO-Ga16 ATP-induced calcium, Fluo-8 fluorescence; inhibition, % at 3 µM; hit rate 39% among 2,400;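 active = inhibition above the plate's mean compound inhibition plus 3 SD, computed per plate, cut at about 22% in these data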
Large screens that a line does not name were inactive (follow-up assays come after a bar, where shown). A selection: hits, their analogues and other compounds. The true share with any hit is near 3.4%.

Clc1ccc(Cn2ncc3c(N4CCCCC4)ncnc32)cc1	TAAR1 antag 52, TAAR1 agonist 48 | TAAR1 ag conf 45 | Ga16 ag counter 24 | TAAR1 desens inactive | Ga16 nonsel ant 24
O=C(NCCc1ccccc1)C(c1ccncc1)N(C(=O)c1csnn1)C1CC1 (stereo unspecified)	TAAR1 antag 49, TAAR1 agonist 83 | TAAR1 ag conf 91 | Ga16 ag counter inactive | TAAR1 desens 68 | Ga16 nonsel ant inactive
CN1CCN(CC/C=C2/c3ccccc3Sc3ccc(S(=O)(=O)N(C)C)cc32)CC1	none
O=C(NCC1CCCO1)c1ccc(NC(=O)c2ccc(Br)cc2)cc1 (stereo unspecified)	TAAR1 agonist 78 | TAAR1 ag conf 95 | Ga16 ag counter inactive | TAAR1 desens 71 | Ga16 nonsel ant inactive
C[C@@H](C(=O)NCCc1ccccc1F)N1C(=O)N2CCc3c([nH]c4ccccc34)[C@@]2(C)C1=O	TAAR1 agonist 59 | TAAR1 ag conf 73 | Ga16 ag counter inactive | TAAR1 desens inactive | Ga16 nonsel ant inactive
O=C(Nc1cccc(C(=O)Nc2ccc(Cl)cn2)c1)c1ccccc1	TAAR1 antag 86, TAAR1 agonist 87 | TAAR1 ag conf inactive | Ga16 ag counter inactive | TAAR1 desens inactive | Ga16 nonsel ant inactive
CCCn1c(-c2ccc(F)cc2)n[nH]c1=S	none
Cc1cc(C(=O)N/N=C/c2cc(Br)ccc2OC(=O)c2ccccc2Cl)n[nH]1	none
Cc1nn(C)cc1C=NCCOCc1ccccc1	TAAR1 agonist 44 | TAAR1 ag conf 66 | Ga16 ag counter inactive | TAAR1 desens inactive | Ga16 nonsel ant inactive
CCOC(=O)c1c(C)sc2c1N(C(=O)CN(CC)CC)c1cc(Cl)ccc1S2	none
CCc1c(-c2ccc(OC)cc2)ncn1Cc1cccc(-c2ccccc2)c1	none (no result: CHRM1 agonist, CHRM1 PAM, M1 antag)
COc1ccc(NC(=O)C2Cc3c(-c4ccccc4)ccnc3O2)cc1OC (stereo unspecified)	none (no result: TAAR1 antag, TAAR1 agonist)
O[C@@H](Cc1ccccc1)[C@@H](/C=C/c1ccccc1)NCCc1ccccc1	TAAR1 agonist 53 (no result: CHRM1 agonist, CHRM1 PAM, M1 antag) | TAAR1 ag conf 90 | Ga16 ag counter 18 | TAAR1 desens inactive | Ga16 nonsel ant 24
CCCNC(=O)CS(=O)(=O)Cc1nc(-c2cccc(OC)c2)oc1C	none
O=[N+]([O-])c1cc(Cl)c2cccnc2c1O	TAAR1 agonist 44 | TAAR1 ag conf inactive | Ga16 ag counter inactive | TAAR1 desens inactive | Ga16 nonsel ant inactive
CC(C)C[C@H]1CNC(=O)C(=O)N1C[C@H]1CCCN1C[C@H](CC(C)C)N1C[C@H](CC(C)C)N(CCc2ccccc2)C(=O)C1=O	none (no result: CHRM1 agonist, CHRM1 PAM, M1 antag)
CCOc1ccc(NS(=O)(=O)c2ccc(C(=O)N3CCCCC3)cc2)cc1	CHRM1 agonist 23, TAAR1 agonist 67 | TAAR1 ag conf 66 | Ga16 ag counter 45 | TAAR1 desens inactive | Ga16 nonsel ant 35
NC(=O)c1ccsc1NC(=O)CSc1ccccc1F	none
c1ccc(CCN2CN(CCCN3CCOCC3)c3nc4ccccc4n3C2)cc1	none (no result: TAAR1 antag, TAAR1 agonist) | Ga16 ag counter inactive | Ga16 nonsel ant inactive
CCOC(=O)C1C(=O)C=C(/C=C/c2ccc(N(C)C)cc2)CC1c1ccccc1 (stereo unspecified)	CHRM1 agonist 18, TAAR1 antag 70, TAAR1 agonist 79 | TAAR1 ag conf 69 | Ga16 ag counter 85 | TAAR1 desens 85 | Ga16 nonsel ant 84
CC(=O)N1CCN(c2ccc(N3CCN(Cc4ccccc4)[C@@H](C)C3)c(C)c2)[C@H](C)C1	none (no result: CHRM1 agonist, CHRM1 PAM, M1 antag)
Cn1c(C(=O)OCC(=O)NCCc2ccccc2)cc2sccc21	TAAR1 agonist 98 | TAAR1 ag conf inactive | Ga16 ag counter inactive | TAAR1 desens inactive | Ga16 nonsel ant inactive
COc1cc(/C=C2/CCCC(C(=O)C(F)(F)F)=C2O)ccc1O	none
CC1(C)CCCN(C(=O)c2coc(=O)c(Br)c2)C1	TAAR1 antag 76, TAAR1 agonist 79 | TAAR1 ag conf 100 | Ga16 ag counter inactive | TAAR1 desens 95 | Ga16 nonsel ant inactive
O=C(NCCc1ccccc1Cl)[C@@H]1CCCN1C(=O)[C@@H](NS(=O)(=O)c1ccc(F)cc1F)C1CCCCC1	none (no result: CHRM1 agonist, CHRM1 PAM, M1 antag)
Cc1ccc(N2CN(CCC3=CCCCC3)CNC2=S)cc1	TAAR1 agonist 49 | TAAR1 ag conf 56 | Ga16 ag counter inactive | TAAR1 desens inactive | Ga16 nonsel ant inactive
O=C(Cc1ccccc1)Nc1ccc(NC(=O)c2ccccc2)nc1	TAAR1 agonist 53 | TAAR1 ag conf 64 | Ga16 ag counter inactive | TAAR1 desens inactive | Ga16 nonsel ant inactive
CCCCn1nnnc1C(c1cc2ccccc2o1)N1CCN(c2ncccc2C#N)CC1 (stereo unspecified)	none (no result: CHRM1 agonist, CHRM1 PAM, M1 antag)
O=C(NCc1ccccc1)C(c1cc2ccccc2o1)n1c(=O)c(-c2ccco2)nc2ccccc21 (stereo unspecified)	none (no result: CHRM1 agonist, CHRM1 PAM, M1 antag)
O=C(Nc1cccnc1)Nc1cccc(F)c1	TAAR1 agonist 52 | TAAR1 ag conf 78 | Ga16 ag counter inactive | TAAR1 desens 54 | Ga16 nonsel ant inactive
Cc1ccccc1C(=O)NNC(=S)NC(=O)c1cccs1	CHRM1 agonist 51, TAAR1 antag 65, TAAR1 agonist 128 | TAAR1 ag conf 67 | Ga16 ag counter 69 | TAAR1 desens inactive | Ga16 nonsel ant 30
O=C(CCN1CCc2ccccc2CC1)c1ccc2c(c1)OCCO2	TAAR1 antag 85, TAAR1 agonist 92 | TAAR1 ag conf 115 | Ga16 ag counter inactive | TAAR1 desens 97 | Ga16 nonsel ant inactive
CN1CCN(c2ccc(NC(=O)c3cccc(OCc4ccccc4)c3)cc2)CC1	TAAR1 agonist 54 | TAAR1 ag conf 60 | Ga16 ag counter inactive | TAAR1 desens 71 | Ga16 nonsel ant inactive
CC(C)=C1C2CCC1C(C(=O)NCCc1ccccc1)C2C(=O)O (stereo unspecified)	TAAR1 antag 88, TAAR1 agonist 62 | TAAR1 ag conf 80 | Ga16 ag counter inactive | TAAR1 desens 90 | Ga16 nonsel ant inactive
CC(C)(C)c1ccc(-c2c(C#N)c(N)nc3c2CCCC3)s1	none
COc1ccc(C(=O)c2[nH]c(N)c(C(=O)NCCc3c[nH]c4ccccc34)c2-c2ccccc2C(F)(F)F)cc1	none (no result: CHRM1 agonist, CHRM1 PAM, M1 antag)
Cc1ccc(N2CN(Cc3ccco3)CNC2=S)cc1	none
